≈ marks a conversion by molar mass, not a printed value. Calls of active or inactive are those of the source. The rule behind the calls is not given here.
Key:
[1] = Kinetic solubility of compound in PBS buffer at pH 7 incubated for 15 mins by HPLC-UV analysis
[2] = Metabolic stability in mouse liver microsomes assessed as residual ratio measured after 30 mins in presence of NADPH by LC-MS/MS analysis relative to absence of NADPH; assay type: ADME, Microsome; details: read-out: Stabilty
Summary of the method: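 Incubation with mouse liver microsomes (0.5 mg/mL), 30 min at 37 °C, in 0.1 M potassium phosphate pH 7.4, 0.1 mM EDTA, 6 mM MgCl2 and an NADPH-generating system (β-NADP+, glucose-6-phosphate, G6P dehydrogenase). Quenched with acetonitrile/methanol (7:3) containing propranolol internal standard, then LC-MS/MS. Residual ratio with NADPH taken relative to without NADPH.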

[3] = Cmax in CAnN.Cg-Foxnlnu/Cr1Crlj mouse at 100 mg/kg, po measured upto 24 hrs by LC-MS/MS analysis; assay type: ADME, organism-based; set-up: route oral, dose 100 mg/kg, time <=24; details: in vivo
Summary of the method: (§1)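 Single oral dose in DMSO/Tween80/5% glucose (7:13:80, v/v/v) to female mice. Blood taken from retinal vein at 0.5, 1, 2, 8 and 24 h and spun to plasma. Plasma precipitated with 20 volumes acetonitrile/methanol (7:3) containing propranolol and niflumic acid internal standards, then analysed by LC-MS/MS. Cmax, tmax and AUC(0-24h) derived from mean plasma concentration.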

[4] = AUC (0 to 24 hrs) in CAnN.Cg-Foxnlnu/Cr1Crlj mouse at 30 mg/kg, po measured upto 24 hrs by LC-MS/MS analysis; assay type: ADME, organism-based; set-up: route oral, dose 30 mg/kg, time <=24; details: in vivo; summary of the method: as §1
[5] = Cmax in CAnN.Cg-Foxnlnu/Cr1Crlj mouse at 10 mg/kg, po measured upto 24 hrs by LC-MS/MS analysis; assay type: ADME, organism-based; set-up: route oral, dose 10 mg/kg, time <=24; details: in vivo; summary of the method: as §1
[6] = AUC (0 to 24 hrs) in CAnN.Cg-Foxnlnu/Cr1Crlj mouse at 100 mg/kg, po measured upto 24 hrs by LC-MS/MS analysis; assay type: ADME, organism-based; set-up: route oral, dose 100 mg/kg, time <=24; details: in vivo; summary of the method: as §1
[7] = Toxicity in BALB/c mouse assessed as effect on body weight at 100 mg/kg, po administered for 14 days; assay type: organism-based; details: in vivo, 336 h, time 14 day
Summary of the method: (§2)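 Female BALB/cAJcl mice (n = 3 or 5/group) dosed orally once daily for 14 days at 100 mg/kg; controls untreated. Body weight tracked. At necropsy after dosing, eyes fixed in 3% glutaraldehyde/2.5% formalin, paraffin-embedded, sectioned, stained with hematoxylin-eosin, and the retina examined histopathologically.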

[8] = Tmax in CAnN.Cg-Foxnlnu/Cr1Crlj mouse at 100 mg/kg, po measured upto 24 hrs by LC-MS/MS analysis; assay type: ADME, organism-based; details: in vivo; summary of the method: as §1
[9] = Tmax in CAnN.Cg-Foxnlnu/Cr1Crlj mouse at 30 mg/kg, po measured upto 24 hrs by LC-MS/MS analysis; assay type: ADME, organism-based; details: in vivo; summary of the method: as §1
[10] = biological target: T1, Tyrosine-protein kinase receptor TYRO3 (Homo sapiens) (UniProt Q06418); assay: Inhibition of Tyro3 (unknown origin)
T1 sequence (whole entry): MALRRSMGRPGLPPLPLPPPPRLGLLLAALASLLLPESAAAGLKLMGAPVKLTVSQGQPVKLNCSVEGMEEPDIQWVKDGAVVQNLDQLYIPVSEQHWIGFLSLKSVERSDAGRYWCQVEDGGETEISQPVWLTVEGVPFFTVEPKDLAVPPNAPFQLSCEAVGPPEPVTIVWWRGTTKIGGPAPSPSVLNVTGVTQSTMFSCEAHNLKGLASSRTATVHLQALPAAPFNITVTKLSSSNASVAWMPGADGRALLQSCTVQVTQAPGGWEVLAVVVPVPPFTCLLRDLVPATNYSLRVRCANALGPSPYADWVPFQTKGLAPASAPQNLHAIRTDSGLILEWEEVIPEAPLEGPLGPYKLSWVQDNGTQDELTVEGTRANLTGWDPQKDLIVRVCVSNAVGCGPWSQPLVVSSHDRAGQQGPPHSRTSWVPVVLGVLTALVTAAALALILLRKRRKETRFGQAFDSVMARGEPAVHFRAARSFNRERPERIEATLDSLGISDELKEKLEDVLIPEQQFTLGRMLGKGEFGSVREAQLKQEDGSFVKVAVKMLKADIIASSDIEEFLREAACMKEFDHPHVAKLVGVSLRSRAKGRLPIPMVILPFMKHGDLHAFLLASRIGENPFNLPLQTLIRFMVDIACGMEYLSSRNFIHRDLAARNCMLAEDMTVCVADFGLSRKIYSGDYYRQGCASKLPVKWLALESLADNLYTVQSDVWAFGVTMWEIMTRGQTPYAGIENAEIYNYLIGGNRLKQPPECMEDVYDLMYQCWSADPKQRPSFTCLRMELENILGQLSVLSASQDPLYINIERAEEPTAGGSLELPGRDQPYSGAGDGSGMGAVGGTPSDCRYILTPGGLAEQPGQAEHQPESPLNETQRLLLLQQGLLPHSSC

[11] = AUC (0 to 24 hrs) in CAnN.Cg-Foxnlnu/Cr1Crlj mouse at 10 mg/kg, po measured upto 24 hrs by LC-MS/MS analysis; assay type: ADME, organism-based; set-up: route oral, dose 10 mg/kg, time <=24; details: in vivo; summary of the method: as §1
[12] = Tmax in CAnN.Cg-Foxnlnu/Cr1Crlj mouse at 10 mg/kg, po measured upto 24 hrs by LC-MS/MS analysis; assay type: ADME, organism-based; details: in vivo; summary of the method: as §1
[13] = Toxicity in BALB/c mouse assessed as induction of necrosis in photoreceptor cells at 100 mg/kg, po administered for 14 days hematoxylin and eosin staining based assay; assay type: organism-based; details: in vivo, 336 h, time 14 day; summary of the method: as §2
[14] = biological target: Tyrosine-protein kinase Lck (Homo sapiens) (UniProt P06239); assay: Inhibition of LCK (unknown origin)
Chain of Tyrosine-protein kinase Lck (Homo sapiens) (P06239 2-509 limits assumed): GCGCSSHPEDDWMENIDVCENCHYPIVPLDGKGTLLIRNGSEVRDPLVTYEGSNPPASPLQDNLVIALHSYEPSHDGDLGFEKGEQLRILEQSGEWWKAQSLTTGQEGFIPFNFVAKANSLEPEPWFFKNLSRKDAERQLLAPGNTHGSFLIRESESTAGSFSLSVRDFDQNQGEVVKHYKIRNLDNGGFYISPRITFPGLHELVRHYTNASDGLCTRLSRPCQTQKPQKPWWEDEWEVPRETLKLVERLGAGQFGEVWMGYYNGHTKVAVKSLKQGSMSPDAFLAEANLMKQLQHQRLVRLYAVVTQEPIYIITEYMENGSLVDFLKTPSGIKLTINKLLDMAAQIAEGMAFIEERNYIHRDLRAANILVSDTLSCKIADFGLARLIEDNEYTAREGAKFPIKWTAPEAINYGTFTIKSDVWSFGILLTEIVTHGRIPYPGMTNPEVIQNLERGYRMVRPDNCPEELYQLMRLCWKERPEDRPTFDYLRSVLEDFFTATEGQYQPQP

[15] = Toxicity in C3H mouse xenografted with mouse BaF3 cells assessed as effect on body weight at 1 to 10 mg/kg, po administered for 4 days and measured on day 4; details: in vivo, 96 h
[16] = system: BaF3; assay: Antitumor activity against mouse BaF3 cells expressing Axl xenografted in C3H mouse assessed as reduction in tumor growth at 1 to 10 mg/kg, po administered for 4 days and measured on day 4; details: dose 1-10 mg/kg, time 4.0 day
[17] = biological target: Hepatocyte growth factor receptor (Homo sapiens) (UniProt P08581); assay: Inhibition of c-Met (unknown origin)
Chain of Hepatocyte growth factor receptor (Homo sapiens) (P08581 whole entry): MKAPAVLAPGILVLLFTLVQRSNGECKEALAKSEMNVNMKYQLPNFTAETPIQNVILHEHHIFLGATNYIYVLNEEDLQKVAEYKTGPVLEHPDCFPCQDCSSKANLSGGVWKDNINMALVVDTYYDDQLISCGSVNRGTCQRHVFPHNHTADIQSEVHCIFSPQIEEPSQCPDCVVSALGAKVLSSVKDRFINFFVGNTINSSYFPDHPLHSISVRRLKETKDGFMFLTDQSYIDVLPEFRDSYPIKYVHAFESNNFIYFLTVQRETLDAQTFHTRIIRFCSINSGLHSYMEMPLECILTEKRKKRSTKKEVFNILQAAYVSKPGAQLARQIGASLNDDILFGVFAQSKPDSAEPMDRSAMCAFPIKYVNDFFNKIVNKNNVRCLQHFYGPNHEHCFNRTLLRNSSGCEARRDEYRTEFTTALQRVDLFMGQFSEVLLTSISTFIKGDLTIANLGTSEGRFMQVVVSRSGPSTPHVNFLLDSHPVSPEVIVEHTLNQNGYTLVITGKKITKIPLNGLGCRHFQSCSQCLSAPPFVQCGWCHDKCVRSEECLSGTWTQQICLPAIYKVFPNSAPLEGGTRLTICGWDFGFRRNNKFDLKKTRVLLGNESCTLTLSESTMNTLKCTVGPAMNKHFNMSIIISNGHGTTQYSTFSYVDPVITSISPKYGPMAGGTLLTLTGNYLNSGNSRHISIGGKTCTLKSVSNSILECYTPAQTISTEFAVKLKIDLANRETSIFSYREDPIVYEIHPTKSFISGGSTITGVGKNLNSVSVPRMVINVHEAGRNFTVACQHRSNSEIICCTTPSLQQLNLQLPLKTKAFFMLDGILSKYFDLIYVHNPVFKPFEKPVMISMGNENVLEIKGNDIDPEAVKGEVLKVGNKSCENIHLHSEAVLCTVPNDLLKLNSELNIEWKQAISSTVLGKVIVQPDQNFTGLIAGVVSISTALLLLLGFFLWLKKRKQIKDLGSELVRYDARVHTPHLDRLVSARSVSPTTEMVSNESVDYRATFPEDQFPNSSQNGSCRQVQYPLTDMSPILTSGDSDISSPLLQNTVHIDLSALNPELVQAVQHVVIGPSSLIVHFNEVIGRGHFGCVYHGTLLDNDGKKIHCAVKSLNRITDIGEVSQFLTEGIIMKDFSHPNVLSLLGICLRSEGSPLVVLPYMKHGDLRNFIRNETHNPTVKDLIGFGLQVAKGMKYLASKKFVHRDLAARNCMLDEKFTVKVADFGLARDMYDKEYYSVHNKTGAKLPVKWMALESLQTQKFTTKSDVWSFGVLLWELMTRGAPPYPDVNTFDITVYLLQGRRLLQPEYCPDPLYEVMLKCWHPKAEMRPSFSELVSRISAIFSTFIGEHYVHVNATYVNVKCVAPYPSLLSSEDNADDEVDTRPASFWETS

[18] = Cmax in CAnN.Cg-Foxnlnu/Cr1Crlj mouse at 30 mg/kg, po measured upto 24 hrs by LC-MS/MS analysis; assay type: ADME, organism-based; set-up: route oral, dose 30 mg/kg, time <=24; details: in vivo; summary of the method: as §1

| Compound | solubility kinetic at 0.25 h [1] [µM] | remaining at 0.5 h [2] [%] | other results |
| --- | --- | --- | --- |
| CN1CCN(C2CCN(C(=O)Nc3cc(Oc4ccc(NC(=O)c5cn(C6CCCC6)c(=O)n(-c6ccc(F)cc6)c5=O)cc4)ncn3)CC2)CC1 | 80 (≈ 56.9 µg/mL) | 82 | – |
| CC(C)n1cc(C(=O)Nc2ccc(Oc3cc(NC(=O)N4CCC(N5CCN(C)CC5)CC4)ncn3)cc2)c(=O)n(-c2ccc(F)cc2)c1=O | 89 (≈ 61 µg/mL) | 88 | Cmax [3]: 13.5 µg/mL; AUC(0-t) [4]: 18.1 µg·h/mL; Cmax [5]: 1.58 µg/mL; AUC(0-t) [6]: 72.7 µg·h/mL; Activity [7]: Non-Toxic; Tmax [8]: 2 h; Tmax [9]: 2 h; inhibition [10]: inactive; AUC(0-t) [11]: 7.29 µg·h/mL; Tmax [12]: 2 h; Activity [13]: Non-Toxic; inhibition [14]: inactive; Activity [15]: Non-Toxic; TGI [16]: Active; inhibition [17]: inactive; Cmax [18]: 3.79 µg/mL |
| CC(C)n1cc(C(=O)Nc2ccc(Oc3ccnc(NC(=O)CN(C)C)c3)cc2)c(=O)n(-c2ccc(F)cc2)c1=O | 32 (≈ 17.9 µg/mL) | 19 | – |
| CC(C)n1cc(C(=O)Nc2ccc(Oc3cc(NC(=O)N4CC(N5CCCC5)C4)ncn3)cc2)c(=O)n(-c2ccc(F)cc2)c1=O | 80 (≈ 50.3 µg/mL) | 1.3 | – |
| CC(C)n1cc(C(=O)Nc2ccc(Oc3cc(NC(=O)N4CCC4)ncn3)cc2)c(=O)n(-c2ccc(F)cc2)c1=O | 36 (≈ 20.1 µg/mL) | 79 | – |
| CC(C)n1cc(C(=O)Nc2ccc(Oc3cc(NC(=O)N4CCCC4)ncn3)cc2)c(=O)n(-c2ccc(F)cc2)c1=O | 1 (≈ 0.574 µg/mL) | 59 | – |
| CN1CCN(C2CCN(C(=O)Nc3cc(Oc4ccc(NC(=O)c5cn(C)c(=O)n(-c6ccc(F)cc6)c5=O)cc4)ncn3)CC2)CC1 | 90 (≈ 59.2 µg/mL) | 99 | – |
| CC(C)n1cc(C(=O)Nc2ccc(Oc3cc(NC(=O)N4CC(N(C)C)C4)ncn3)cc2)c(=O)n(-c2ccc(F)cc2)c1=O | – | 0.3 | – |
| CC(C)n1cc(C(=O)Nc2ccc(Oc3cc(NC(=O)C4CC4)ncn3)cc2)c(=O)n(-c2ccc(F)cc2)c1=O | 6 (≈ 3.27 µg/mL) | 83 | – |
| CN1CCN(C2CCN(C(=O)Nc3cc(Oc4ccc(NC(=O)c5cn(C6CC6)c(=O)n(-c6ccc(F)cc6)c5=O)cc4)ncn3)CC2)CC1 | 89 (≈ 60.9 µg/mL) | 87 | – |
| CC(C)n1cc(C(=O)Nc2ccc(Oc3cc(NC(=O)N4CC(O)C4)ncn3)cc2)c(=O)n(-c2ccc(F)cc2)c1=O | 83 (≈ 47.8 µg/mL) | 92 | – |

Second part, led by results:

| solubility kinetic at 0.25 h [1] [µM] | remaining at 0.5 h [2] [%] | Compound | other results |
| --- | --- | --- | --- |
| 78 (≈ 49.3 µg/mL) | 76 | CC(C)n1cc(C(=O)Nc2ccc(Oc3ccnc(NC(=O)CC4CCN(C)CC4)c3)cc2F)c(=O)n(-c2ccc(F)cc2)c1=O | – |
| 70 (≈ 46.1 µg/mL) | 63 | CN1CCC(CC(=O)Nc2cc(Oc3ccc(NC(=O)c4cn(C5CCCC5)c(=O)n(-c5ccc(F)cc5)c4=O)cc3F)ccn2)CC1 | – |
| 75 (≈ 46.8 µg/mL) | 71 | CN1CCC(CC(=O)Nc2cc(Oc3ccc(NC(=O)c4cc5c(n(-c6ccccc6)c4=O)CCCC5=O)cc3F)ccn2)CC1 | – |
| 73 (≈ 45.5 µg/mL) | 75 | CN1CCC(CC(=O)Nc2cc(Oc3ccc(NC(=O)c4cc5c(n(-c6ccccc6)c4=O)CCCC5=O)c(F)c3)ccn2)CC1 | – |
| 50 (≈ 32.1 µg/mL) | 72 | CN1CCC(CC(=O)Nc2cc(Oc3cc(F)c(NC(=O)c4cc5c(n(-c6ccccc6)c4=O)CCCC5=O)cc3F)ccn2)CC1 | – |
| 77 (≈ 46.6 µg/mL) | 77 | CN1CCC(CC(=O)Nc2cc(Oc3ccc(NC(=O)c4cc5c(n(-c6ccccc6)c4=O)CCCC5=O)cc3)ccn2)CC1 | – |
| 82 (≈ 51.7 µg/mL) | 78 | CN1CCC(CC(=O)Nc2cc(Oc3ccc(NC(=O)c4cn(C5CC5)c(=O)n(-c5ccc(F)cc5)c4=O)cc3F)ccn2)CC1 | – |
| 80 (≈ 49.2 µg/mL) | 81 | CC(C)n1cc(C(=O)Nc2ccc(Oc3ccnc(NC(=O)CC4CCN(C)CC4)c3)cc2)c(=O)n(-c2ccc(F)cc2)c1=O | – |
| 76 (≈ 54.8 µg/mL) | 86 | CC(C)n1cc(C(=O)Nc2cc(F)c(Oc3ccnc(NC(=O)N4CCC(N5CCN(C)CC5)CC4)c3)cc2F)c(=O)n(-c2ccc(F)cc2)c1=O | Activity [7]: Non-Toxic; inhibition [10]: Active; Activity [13]: Toxic; inhibition [14]: Active; inhibition [17]: Active |
| 43 (≈ 30.6 µg/mL) | 78 | CN1CCN(C2CCN(C(=O)Nc3cc(Oc4cc(F)c(NC(=O)c5cc6c(n(-c7ccccc7)c5=O)CCCC6=O)cc4F)ccn3)CC2)CC1 | – |

Source: ChEMBL document CHEMBL4819114, “Discovery of a potent and selective Axl inhibitor in preclinical model” (Bioorg Med Chem, 2021)
